Consider 2 substances from article PMC6684861 (Traffic (Copenhagen, Denmark), 2018).

Experiment [1] deals with U2OS cells. To be noted: compared with pol λ in U2OS cells; ref [24]; cited from earlier work.
Experiment [2] concerns Impα. To be noted: ref [24]; cited from earlier work.
The subject of experiment [3] is U2OS cells. Put plainly: Nuclear/cytosolic ratio of pol X-GFP adducts in transfected U2OS cells. In kind it is cell-based, human. To be noted: among the four mammalian enzymes, in the cell-types investigated. An outline of the steps: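 U2OS cells in RPMI 1640 with 10% FBS (37 °C, 5% CO2) were seeded at 10,000 cells/chamber. They were transfected (Lipofectamine 2000, 1:4 DNA:reagent) with wild-type or NLS-mutant polymerase-GFP plasmids, then fixed at 24 h (3.7% formaldehyde), permeabilized and stained with CellMask and a nuclear stain. Confocal GFP intensity was measured in nuclear and cytoplasmic ROIs of ≥30 cells/construct. Ratios were averaged with ±2 SD outliers removed, then analysed by ANOVA/Tukey.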

Experiment [4] deals with ImpαΔIBB (Mus musculus, UniProt P52293). In words: X-ray crystallography of ImpαΔIBB-NLS peptide complexes. In kind it is binding, murine. To be noted: estimated from electron density. The gist of the method:
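ImpαΔIBB (15 mg/ml in 20 mM Tris pH 7.8, 125 mM NaCl, 5 mM DTT) was mixed with test NLS peptide at 1.25:1 molar excess. Crystals were grown by hanging-drop vapor diffusion. For two complexes the mother liquor was 0.7 or 0.8 M sodium citrate with 0.1 M HEPES pH 7.0. Rfree used 5% of reflections excluded from refinement. Geometry was checked with MolProbity.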

Primed or numbered codes have the meaning given here. No end group written: not given here. FITC′ = fluorescein isothiocyanate label

Consider DNA polymerase β [pol β], for which the “nuclear/cytosolic ratio of pol β” value in experiment [1] is recorded as ~ 3. In addition, in experiment [2], the “binding affinity of NLS for the minor binding pocket of Impα” value was “highly selective binding affinity for the minor binding pocket of Impα”.
Turning to “pol λ NLS: bipartite N-terminal NLS of pol λ (KAFPKRQKIHADASSKVLAKIPRREEGK-{FITC′})”, the “extent of nuclear localization, in words” value in experiment [3] is “greatest extent of nuclear localization”. For the same substance, the “occupancy of the minor binding pocket” value in experiment [4] is ~ 70%.
